Data as given in ChEMBL document CHEMBL1145471, “Small molecule regulators of autophagy identified by an image-based high-throughput screen” (Proc Natl Acad Sci U S A, 2007).
Activity calls are given as the source filed them. The rule behind the calls is not given here.

What was measured:
H4 [1] = assay: Increase in long-lived protein degradation in human H4 cells after 1 hr relative to control; assay type: functional; design: concentration or dose not given beside the values
H4 [2] = assay: Increase in FYVE-RFP+ vesicle intensity per cell in human H4 cells after 8 hrs relative to control; assay type: functional; design: concentration or dose not given beside the values
Outline: (§1)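 H4 cells stably expressing FYVE-RFP (H4-FYVE), grown in DMEM with 10% FBS, penicillin/streptomycin and 2 mM L-glutamine at 37°C, 5% CO2, seeded in 96-well plates and exposed to compound. Fixed in 4% paraformaldehyde, nuclei stained with 3 μg/ml DAPI, FYVE-RFP+ vesicles quantified by high-throughput fluorescence microscopy against DMSO control. Triplicate wells, mean ± SD.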

H4 [3] = assay: Increase in ratio of light chain 3 subunit 2 to light chain 3 subunit 1 in human H4 cells at 3.9 uM after 4 hrs by Western blot; assay type: functional, cell-based
Outline: (§2)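 H4 cells were exposed to compound for 4 h, then lysed. Lysates were blotted with anti-LC3 antibody, with actin as loading control, and the LC3II/LC3I band ratio was taken.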

H4 [4] = assay: Increase in long-lived protein degradation in human H4 cells after 24 hrs relative to control; assay type: functional; design: concentration or dose not given beside the values
H4 [5] = assay: Increase in light chain 3-GFP+ autophagosome vesicle number per cell in human H4 cells at 3.9 uM after 24 hrs by high throughput fluorescence microscopy relative to control; assay type: functional
Outline: (§3)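 H4 cells stably expressing LC3-GFP, kept in DMEM/10% FBS at 37°C, 5% CO2, were seeded in 96-well plates and exposed to compound for 24 h. Cells were then fixed in 4% paraformaldehyde and stained with 3 μg/ml DAPI. Automated fluorescence microscopy scored the number, size and intensity of LC3-GFP spots. Values are percent of DMSO wells, in triplicate, mean ± SD. Rapamycin served as positive control.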

H4 [6] = assay: Reduction of poly(Q) level in human H4 cells expressing EGFP-Q79-HA after 24 hrs; assay type: functional, cell-based
Outline: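 H4 cells were transiently transfected with an EGFP-Q79-HA expression vector. The medium was replaced 6 h after transfection and compounds were added. Poly(Q) was detected with anti-HA antibody.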

H4 [7] = assay: Increase in FYVE-RFP+ vesicle intensity per cell in human H4 cells after 4 hrs relative to control; assay type: functional; design: concentration or dose not given beside the values; outline: as §1
H4 [8] = assay: Increase in light chain 3-GFP+ autophagosome vesicle intensity per cell in human H4 cells at 3.9 uM after 24 hrs by high throughput fluorescence microscopy relative to control; assay type: functional
Outline: (§4)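 H4 cells stably expressing LC3-GFP, seeded in 96-well plates and exposed to compound for 24 h; fixed in 4% paraformaldehyde, nuclei stained with 3 μg/ml DAPI. Automated fluorescence microscopy scored number, size and intensity of LC3-GFP spots; values expressed relative to DMSO-treated wells, rapamycin positive control. Triplicate wells, mean ± SD; experiments repeated three times.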

[9] = target: T1, Serine/threonine-protein kinase mTOR (Homo sapiens, UniProt P42345); assay: Effect on mTOR phosphorylation in human H4 cells at 3.9 uM after 4 hrs; assay type: cell-based
Outline: (§5)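 H4 cells treated with compound for 4 h; lysates analysed by Western blot using anti-phospho/non-phospho mTOR antibody, with actin as loading control; rapamycin used for comparison. Cells grown in DMEM with 10% FBS, penicillin/streptomycin, 2 mM L-glutamine at 37°C, 5% CO2.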

H4 [10] = assay: Increase in FYVE-RFP+ vesicle intensity per cell in human H4 cells after 2 hrs relative to control; assay type: functional; design: concentration or dose not given beside the values; outline: as §1
H4 [11] = assay: Increase in light chain 3-GFP+ autophagosome vesicle area per cell in human H4 cells at 3.9 uM after 24 hrs by high throughput fluorescence microscopy relative to control; assay type: functional; outline: as §4
H4 [12] = assay: Increase in long-lived protein degradation in human H4 cells after 2 hrs relative to control; assay type: functional; design: concentration or dose not given beside the values
H4 [13] = assay: Increase in long-lived protein degradation in human H4 cells after 4 hrs relative to control; assay type: functional; design: concentration or dose not given beside the values
H4 [14] = assay: Induction of light chain 3-GFP level in human H4 cells at 3.9 uM after 24 hrs by high throughput fluorescence microscopy relative to control; assay type: functional; outline: as §3
H4 [15] = assay: Induction of light chain 3-GFP level in human H4 cells at 5.4 uM after 24 hrs by high throughput fluorescence microscopy relative to control; assay type: functional; outline: as §3
H4 [16] = assay: Effect on FYVE-RFP+ vesicle intensity per cell in human H4 cells after 8 hrs relative to control; assay type: functional; design: concentration or dose not given beside the values; outline: as §1
[17] = target: T1, Serine/threonine-protein kinase mTOR; assay: Effect on mTOR phosphorylation in human H4 cells at 5.4 uM after 4 hrs; assay type: cell-based; outline: as §5
H4 [18] = assay: Effect on FYVE-RFP+ vesicle intensity per cell in human H4 cells after 2 hrs relative to control; assay type: functional; design: concentration or dose not given beside the values; outline: as §1
H4 [19] = assay: Increase in light chain 3-GFP+ autophagosome vesicle intensity per cell in human H4 cells at 5.4 uM after 24 hrs by high throughput fluorescence microscopy relative to control; assay type: functional; outline: as §4
H4 [20] = assay: Increase in ratio of light chain 3 subunit 2 to light chain 3 subunit 1 in human H4 cells at 5.4 uM after 4 hrs by Western blot; assay type: functional, cell-based; outline: as §2
H4 [21] = assay: Increase in light chain 3-GFP+ autophagosome vesicle area per cell in human H4 cells at 5.4 uM after 24 hrs by high throughput fluorescence microscopy relative to control; assay type: functional; outline: as §4
H4 [22] = assay: Increase in light chain 3-GFP+ autophagosome vesicle number per cell in human H4 cells at 5.4 uM after 24 hrs by high throughput fluorescence microscopy relative to control; assay type: functional; outline: as §3
H4 [23] = assay: Effect on FYVE-RFP+ vesicle intensity per cell in human H4 cells after 4 hrs relative to control; assay type: functional; design: concentration or dose not given beside the values; outline: as §1
H4 [24] = assay: Increase in light chain 3-GFP+ autophagosome vesicle area per cell in human H4 cells at 0.2 uM after 24 hrs by high throughput fluorescence microscopy relative to control; assay type: functional
Outline: (§6)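 H4 cells stably expressing LC3-GFP, seeded in 96-well plates and exposed to compound for 24 h; screening concentrations were 3–12 μM, with rapamycin 0.22 μM and bafilomycin A1 0.40 μM. Cells fixed in 4% paraformaldehyde and stained with 3 μg/ml DAPI. Number, size and intensity of LC3-GFP spots measured by high-throughput fluorescence microscopy and expressed as percent of DMSO-treated wells. Rapamycin was the positive control. Triplicate wells, mean ± SD; experiments repeated three times.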

[25] = target: T1, Serine/threonine-protein kinase mTOR; assay: Effect on mTOR phosphorylation in human H4 cells at 0.2 uM after 4 hrs; assay type: cell-based; outline: as §5
H4 [26] = assay: Induction of light chain 3-GFP level in human H4 cells at 0.2 uM after 24 hrs by high throughput fluorescence microscopy relative to control; assay type: functional
H4 [27] = assay: Increase in ratio of light chain 3 subunit 2 to light chain 3 subunit 1 in human H4 cells at 0.2 uM after 4 hrs by Western blot; assay type: functional, cell-based
Outline: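 H4 cells were treated with each compound for 4 h, then lysed. Lysates were immunoblotted with anti-LC3 antibody, with actin as loading control. LC3II and LC3I bands were compared as an LC3II/LC3I ratio.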

H4 [28] = assay: Increase in light chain 3-GFP+ autophagosome vesicle number per cell in human H4 cells at 0.2 uM after 24 hrs by high throughput fluorescence microscopy relative to control; assay type: functional
Outline: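 H4 cells stably expressing LC3-GFP were grown in DMEM with 10% FBS and 2 mM L-glutamine at 37°C, 5% CO2. They were exposed to each compound for 24 h, with DMSO as negative and rapamycin as positive control. Cells were then fixed in 4% paraformaldehyde and stained with 3 μg/ml DAPI. High-throughput fluorescence imaging scored LC3-GFP spot number, size and intensity, expressed relative to DMSO. Mean ± SD of triplicates; experiments repeated three times.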

H4 [29] = assay: Increase in light chain 3-GFP+ autophagosome vesicle intensity per cell in human H4 cells at 0.2 uM after 24 hrs by high throughput fluorescence microscopy relative to control; assay type: functional; outline: as §6

For `C=C(C)[C@H]1O[C@H]2CC[C@@]3(C)[C@@](O)(CC[C@H]4[C@@H]5OC(C)(C)[C@H]6C[C@@H]7C(=C)Cc8c(Cl)cc9[nH]c(c5c9c8[C@@]76O)[C@@]43C)[C@@]23O[C@H]3[C@H]1O` [PENITREM A], the Activity (H4 [1]) was 92.88%, the Activity (H4 [2]) was 72.71% and the Activity (H4 [3]) was “Active”. For the same molecule, the Activity (H4 [4]) was 141.83%, the Activity (H4 [5]) was 146.36% and the Activity (H4 [6]) was “Dose-dependent effect”. The Activity (H4 [7]) was 87.41%, the Activity (H4 [8]) was 166.85% and the Activity [9] was “inactive”. The Activity (H4 [10]) was 121.4%, the Activity (H4 [11]) was 163.15% and the Activity (H4 [12]) was 126.09%. For the same molecule, the Activity (H4 [13]) was 132.13% and the Activity (H4 [14]) was 93.08%.

Molecule `O=c1[nH]c2ccccc2n1C1CCN(CCCC(c2ccc(F)cc2)c2ccc(F)cc2)CC1` [PIMOZIDE] has an Activity (H4 [1]) of 129.13%, an Activity (H4 [15]) of 127.14% and an Activity (H4 [16]) of 73.64%. The Activity [17] was “inactive”, the Activity (H4 [18]) was 94.42% and the Activity (H4 [4]) was 162.47%. The Activity (H4 [19]) was 447.75%, the Activity (H4 [6]) was “Dose-dependent effect” and the Activity (H4 [20]) was “Active”. For the same molecule, the Activity (H4 [21]) was 290.43%, the Activity (H4 [22]) was 218.96% and the Activity (H4 [12]) was 155.8%. It also gave an Activity (H4 [13]) of 152.01% and an Activity (H4 [23]) of 103.96%.

Work on `CO[C@H]1C[C@@H]2CC[C@@H](C)[C@@](O)(O2)C(=O)C(=O)N2CCCC[C@H]2C(=O)O[C@H]([C@H](C)C[C@@H]2CC[C@@H](O)[C@H](OC)C2)CC(=O)[C@H](C)/C=C(\C)[C@@H](O)[C@@H](OC)C(=O)[C@H](C)C[C@H](C)/C=C/C=C/C=C/1C` [SIROLIMUS] yielded an Activity (H4 [1]) of 159.89%, an Activity (H4 [2]) of 152.35% and an Activity (H4 [4]) of 165.87%. The Activity (H4 [24]) was 259.68%, the Activity (H4 [6]) was “Dose-dependent effect” and the Activity (H4 [7]) was 131.41%. The AC50 [25] was “Not Active”, the Activity (H4 [26]) was 88.62% and the Activity (H4 [27]) was “Active”. For the same molecule, the Activity (H4 [28]) was 205.66%, the Activity (H4 [29]) was 285.38% and the Activity (H4 [12]) was 171.67%. It also gave an Activity (H4 [13]) of 149.89%.
